ChEMBL document CHEMBL1811770, “Synthesis and structural investigation of some pyrimido[5,4-c]quinolin-4(3H)-one derivatives with a long-chain arylpiperazine moiety as potent 5-HT(1A/2A) and 5-HT(7) receptor ligands” (Eur J Med Chem, 2011)

Legend:
[1] = target: 5-hydroxytryptamine receptor 2A (Rattus norvegicus) (UniProt P14842); test: Displacement of [3H]ketanserin from 5HT2A receptor in rat cortex membrane at 10^-6 M by radioligand binding assay; format: cell membranes
Procedure, shortened: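 Single-point screen at 1 µM, reported as % inhibition of [3H]-ketanserin (88.0 Ci/mmol) binding. Non-specific binding was defined with 1 µM methysergide. Compounds inhibiting at least 85% went on to full competition.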

[2] = target: T1, 5-hydroxytryptamine receptor 1A (Rattus norvegicus, UniProt P19327); test: Displacement of [3H]8-OH-DPAT from 5HT1A receptor in rat hippocampal membrane by radioligand binding assay; format: cell membranes, Hippocampus
T1 sequence (P19327 whole entry): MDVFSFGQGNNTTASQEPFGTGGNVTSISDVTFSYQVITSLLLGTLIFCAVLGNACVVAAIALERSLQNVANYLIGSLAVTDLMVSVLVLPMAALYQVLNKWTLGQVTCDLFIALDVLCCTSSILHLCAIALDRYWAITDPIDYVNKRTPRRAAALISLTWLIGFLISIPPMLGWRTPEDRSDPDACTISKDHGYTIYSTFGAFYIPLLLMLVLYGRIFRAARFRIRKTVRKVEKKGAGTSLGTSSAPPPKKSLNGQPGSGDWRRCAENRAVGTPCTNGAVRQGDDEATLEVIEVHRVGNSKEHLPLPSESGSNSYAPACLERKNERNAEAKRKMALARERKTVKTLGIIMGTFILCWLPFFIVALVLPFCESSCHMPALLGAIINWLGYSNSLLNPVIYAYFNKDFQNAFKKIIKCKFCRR
Procedure, shortened: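 Rat hippocampal membranes were incubated with [3H]-8-OH-DPAT (170 Ci/mmol), with 10 µM 5-HT for non-specific binding. Competition used 7–9 test concentrations, each in triplicate, to give Ki. Values are means of three experiments run in triplicate.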

[3] = target: T2, 5-hydroxytryptamine receptor 1A (Rattus norvegicus) (UniProt P19327); test: Displacement of [3H]8-OH-DPAT from 5HT1A receptor in rat hippocampal membrane at 10^-6 M by radioligand binding assay; format: cell membranes; conditions: Hippocampus
T2 sequence (whole entry): T1 sequence (P19327 whole entry)
Procedure, shortened: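 Single-point screen at 1 µM on rat hippocampal membranes, reported as % inhibition of [3H]-8-OH-DPAT (170 Ci/mmol) binding. Non-specific binding was defined with 10 µM 5-HT. Compounds inhibiting at least 85% went on to full competition.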

[4] = target: 5-hydroxytryptamine receptor 7 (Homo sapiens, UniProt P34969); test: Displacement of [3H]-5-CT from human 5-HT7b receptor expressed in HEK293 cells by radioligand binding assay; format: cell-based
Procedure, shortened: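 Membranes from HEK-293 cells stably expressing human 5-HT7b receptor, with [3H]-5-CT (93.0 Ci/mmol) as radioligand. Full competition used 7–9 concentrations of test compound, each run in triplicate. Ki was derived from the inhibition.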

Chain of 5-hydroxytryptamine receptor 2A (Rattus norvegicus) (P14842 whole entry): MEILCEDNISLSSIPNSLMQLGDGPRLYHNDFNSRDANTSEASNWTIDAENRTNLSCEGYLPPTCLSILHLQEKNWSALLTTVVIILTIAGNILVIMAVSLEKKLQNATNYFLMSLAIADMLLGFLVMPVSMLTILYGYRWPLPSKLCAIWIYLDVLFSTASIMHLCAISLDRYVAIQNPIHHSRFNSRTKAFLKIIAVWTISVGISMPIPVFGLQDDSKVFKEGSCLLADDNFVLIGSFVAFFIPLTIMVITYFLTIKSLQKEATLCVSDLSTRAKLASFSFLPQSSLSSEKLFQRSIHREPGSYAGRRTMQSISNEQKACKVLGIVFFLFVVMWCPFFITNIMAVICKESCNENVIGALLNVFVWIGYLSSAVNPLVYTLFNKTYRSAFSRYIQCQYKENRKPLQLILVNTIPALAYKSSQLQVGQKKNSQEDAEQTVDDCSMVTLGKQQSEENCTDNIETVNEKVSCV
Chain of 5-hydroxytryptamine receptor 7 (P34969 whole entry): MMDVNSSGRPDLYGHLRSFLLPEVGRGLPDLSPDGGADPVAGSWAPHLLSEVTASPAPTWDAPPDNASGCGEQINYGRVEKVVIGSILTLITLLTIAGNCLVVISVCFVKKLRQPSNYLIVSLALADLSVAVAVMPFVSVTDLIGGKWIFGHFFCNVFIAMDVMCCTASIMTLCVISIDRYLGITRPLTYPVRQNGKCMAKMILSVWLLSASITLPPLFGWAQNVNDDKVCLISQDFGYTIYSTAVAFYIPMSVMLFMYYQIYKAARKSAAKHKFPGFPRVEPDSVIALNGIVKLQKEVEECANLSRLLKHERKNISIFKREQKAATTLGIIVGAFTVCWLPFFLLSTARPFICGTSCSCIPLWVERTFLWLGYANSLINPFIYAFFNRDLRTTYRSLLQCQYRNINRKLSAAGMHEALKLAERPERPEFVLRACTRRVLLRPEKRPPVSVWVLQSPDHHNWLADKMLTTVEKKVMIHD

## Cc1ccc2c(c1)ncc1c(=O)n(CCCN3CCN(c4ccccc4)CC3)cnc12
[1]
  inhibition: 44%
[2]
  Ki: 125 nM
[3]
  inhibition: 86%

## O=c1c2cnc3ccccc3c2ncn1CCCN1CCN(c2cccc(Cl)c2)CC1
[1]
  inhibition: 63%
[2]
  Ki: 80 nM
[3]
  inhibition: 91%

## COc1ccc(N2CCN(CCn3cnc4c(cnc5cc(C)ccc54)c3=O)CC2)cc1
[1]
  inhibition: 9%
[3]
  inhibition: 9%

## Cc1ccc2ncc3c(=O)n(CCCCN4CCN(c5cccc(Cl)c5)CC4)cnc3c2c1
[1]
  inhibition: 57%
[2]
  Ki: 67 nM
[3]
  inhibition: 91%

## Cc1ccc2c(c1)ncc1c(=O)n(CCCN3CCN(c4ccc(F)cc4)CC3)cnc12
[1]
  inhibition: 45%
[3]
  inhibition: 68%

## Cc1ccc2ncc3c(=O)n(CCCN4CCN(c5cccc(Cl)c5)CC4)cnc3c2c1
[1]
  inhibition: 44%
[3]
  inhibition: 77%

## Cc1ccc2c(c1)ncc1c(=O)n(CCCCN3CCN(c4ccc(F)cc4)CC3)cnc12
[1]
  inhibition: 57%
[3]
  inhibition: 60%

## O=c1c2cnc3ccccc3c2ncn1CCCCN1CCN(c2ccc(Cl)cc2)CC1
[1]
  inhibition: 79%
[4]
  Ki: 328 nM
[3]
  inhibition: 54%

## COc1ccccc1N1CCN(CCn2cnc3c(cnc4ccc(C)cc43)c2=O)CC1
[1]
  inhibition: 11%
[2]
  Ki: 82 nM
[3]
  inhibition: 88%

## Cc1ccc2c(c1)ncc1c(=O)n(CCN3CCN(c4cccc(C(F)(F)F)c4)CC3)cnc12
[1]
  inhibition: 8%
[2]
  Ki: 241 nM
[3]
  inhibition: 88%

## COc1ccc(N2CCN(CCCn3cnc4c(cnc5ccccc54)c3=O)CC2)cc1
[1]
  inhibition: 23%
[3]
  inhibition: 0%

## COc1ccc(N2CCN(CCCCn3cnc4c(cnc5ccccc54)c3=O)CC2)cc1
[1]
  inhibition: 48%
[4]
  Ki: > 10000 nM
[3]
  inhibition: 11%

## COc1cccc(N2CCN(CCCn3cnc4c(cnc5ccccc54)c3=O)CC2)c1
[1]
  inhibition: 26%
[2]
  Ki: 120 nM
[3]
  inhibition: 89%

## O=c1c2cnc3ccccc3c2ncn1CCCCN1CCN(c2ccccc2Cl)CC1
[1]
  inhibition: 72%
[2]
  Ki: 17 nM
[4]
  Ki: 153 nM
[3]
  inhibition: 92%

## Cc1ccc2ncc3c(=O)n(CCCCN4CCN(c5ccc(F)cc5)CC4)cnc3c2c1
[1]
  inhibition: 56%
[3]
  inhibition: 72%

## O=c1c2cnc3ccccc3c2ncn1CCCCN1CCN(c2ccc(F)cc2)CC1
[1]
  inhibition: 82%
[4]
  Ki: 404 nM
[3]
  inhibition: 75%

## COc1ccc(N2CCN(CCn3cnc4c(cnc5ccccc54)c3=O)CC2)cc1
[1]
  inhibition: 28%
[3]
  inhibition: 6%

## COc1cccc(N2CCN(CCn3cnc4c(cnc5ccccc54)c3=O)CC2)c1
[1]
  inhibition: 11%
[3]
  inhibition: 82%

## COc1ccccc1N1CCN(CCn2cnc3c(cnc4cc(C)ccc43)c2=O)CC1
[1]
  inhibition: 19%
[2]
  Ki: 14 nM
[3]
  inhibition: 96%

## O=c1c2cnc3ccccc3c2ncn1CCCCN1CCN(c2ccccc2)CC1
[1]
  inhibition: 76%
[2]
  Ki: 28 nM
[4]
  Ki: 612 nM
[3]
  inhibition: 93%

## Cc1ccccc1N1CCN(CCCCn2cnc3c(cnc4ccccc43)c2=O)CC1
[1]
  inhibition: 82%
[2]
  Ki: 52 nM
[4]
  Ki: 296 nM
[3]
  inhibition: 96%

## COc1ccc(N2CCN(CCn3cnc4c(cnc5ccc(C)cc54)c3=O)CC2)cc1
[1]
  inhibition: 4%
[3]
  inhibition: 5%

## O=c1c2cnc3ccccc3c2ncn1CCCCN1CCN(c2cccc(C(F)(F)F)c2)CC1
[1]
  inhibition: 61%
[2]
  Ki: 127 nM
[4]
  Ki: 418 nM
[3]
  inhibition: 89%

## O=c1c2cnc3ccccc3c2ncn1CCN1CCN(c2ccc(Cl)cc2)CC1
[1]
  inhibition: 4%
[3]
  inhibition: 11%

## COc1cccc(N2CCN(CCCCn3cnc4c(cnc5ccccc54)c3=O)CC2)c1
[1]
  inhibition: 76%
[2]
  Ki: 31 nM
[4]
  Ki: 484 nM
[3]
  inhibition: 90%

## COc1ccccc1N1CCN(CCn2cnc3c(cnc4ccccc43)c2=O)CC1
[1]
  inhibition: 36%
[2]
  Ki: 42 nM
[3]
  inhibition: 93%

## O=c1c2cnc3ccccc3c2ncn1CCCN1CCN(c2ccccc2Cl)CC1
[1]
  inhibition: 41%
[2]
  Ki: 93 nM
[3]
  inhibition: 87%

## O=c1c2cnc3ccccc3c2ncn1CCN1CCN(c2cccc(Cl)c2)CC1
[1]
  inhibition: 22%
[2]
  Ki: 55 nM
[3]
  inhibition: 93%

## O=c1c2cnc3ccccc3c2ncn1CCCN1CCN(c2ccccc2)CC1
[1]
  inhibition: 66%
[2]
  Ki: 47 nM
[3]
  inhibition: 95%

## Cc1ccccc1N1CCN(CCn2cnc3c(cnc4ccccc43)c2=O)CC1
[1]
  inhibition: 34%
[2]
  Ki: 514 nM
[3]
  inhibition: 84%

## COc1ccccc1N1CCN(CCCn2cnc3c(cnc4ccccc43)c2=O)CC1
[1]
  inhibition: 8%
[2]
  Ki: 20 nM
[3]
  inhibition: 97%

## O=c1c2cnc3ccccc3c2ncn1CCCN1CCN(c2ccccc2F)CC1
[1]
  inhibition: 27%
[2]
  Ki: 55 nM
[3]
  inhibition: 92%

## O=c1c2cnc3ccccc3c2ncn1CCN1CCN(c2ccccc2F)CC1
[1]
  inhibition: 25%
[3]
  inhibition: 47%

## Cc1ccc2ncc3c(=O)n(CCN4CCN(c5cccc(C(F)(F)F)c5)CC4)cnc3c2c1
[1]
  inhibition: 8%
[3]
  inhibition: 82%

## COc1ccccc1N1CCN(CCCCn2cnc3c(cnc4ccc(C)cc43)c2=O)CC1
[1]
  inhibition: 48%
[2]
  Ki: 8 nM
[3]
  inhibition: 99%

## Cc1ccc2c(c1)ncc1c(=O)n(CCCCN3CCN(c4ccccc4F)CC3)cnc12
[1]
  inhibition: 45%
[2]
  Ki: 83 nM
[3]
  inhibition: 90%

## O=c1c2cnc3ccccc3c2ncn1CCN1CCN(c2ccc(-c3ncccn3)cc2)CC1
[1]
  inhibition: 29%
[3]
  inhibition: 10%

## O=c1c2cnc3ccccc3c2ncn1CCN1CCN(c2cccc(C(F)(F)F)c2)CC1
[1]
  inhibition: 36%
[2]
  Ki: 160 nM
[3]
  inhibition: 89%

## Cc1ccccc1N1CCN(CCCn2cnc3c(cnc4ccccc43)c2=O)CC1
[1]
  inhibition: 32%
[3]
  inhibition: 81%

## O=c1c2cnc3ccccc3c2ncn1CCN1CCN(c2ccccc2)CC1
[1]
  inhibition: 26%
[3]
  inhibition: 66%

## O=c1c2cnc3ccccc3c2ncn1CCN1CCN(c2ccc(F)cc2)CC1
[1]
  inhibition: 14%
[3]
  inhibition: 40%

## O=c1c2cnc3ccccc3c2ncn1CCCN1CCN(c2cccc(C(F)(F)F)c2)CC1
[1]
  inhibition: 44%
[2]
  Ki: 243 nM
[3]
  inhibition: 85%

## COc1ccccc1N1CCN(CCCn2cnc3c(cnc4cc(C)ccc43)c2=O)CC1
[1]
  inhibition: 18%
[2]
  Ki: 31 nM
[3]
  inhibition: 92%

## COc1ccccc1N1CCN(CCCCn2cnc3c(cnc4cc(C)ccc43)c2=O)CC1
[1]
  inhibition: 43%
[2]
  Ki: 20 nM
[3]
  inhibition: 99%

## Cc1ccc2c(c1)ncc1c(=O)n(CCCCN3CCN(c4cccc(Cl)c4)CC3)cnc12
[1]
  inhibition: 62%
[2]
  Ki: 172 nM
[3]
  inhibition: 85%

## COc1ccccc1N1CCN(CCCCn2cnc3c(cnc4ccccc43)c2=O)CC1
[1]
  inhibition: 64%
[2]
  Ki: 6 nM
[4]
  Ki: 276 nM
[3]
  inhibition: 97%

## Cc1ccc2ncc3c(=O)n(CCCCN4CCN(c5ccccc5F)CC4)cnc3c2c1
[1]
  inhibition: 34%
[2]
  Ki: 97 nM
[3]
  inhibition: 94%

## Cc1ccc2c(c1)ncc1c(=O)n(CCCN3CCN(c4cccc(Cl)c4)CC3)cnc12
[1]
  inhibition: 40%
[3]
  inhibition: 73%

## O=c1c2cnc3ccccc3c2ncn1CCCN1CCN(c2ccc(Cl)cc2)CC1
[1]
  inhibition: 67%
[3]
  inhibition: 42%

## Cc1ccc2ncc3c(=O)n(CCCN4CCN(c5ccccc5)CC4)cnc3c2c1
[1]
  inhibition: 28%
[2]
  Ki: 128 nM
[3]
  inhibition: 86%

## O=c1c2cnc3ccccc3c2ncn1CCCN1CCN(c2ccc(F)cc2)CC1
[1]
  inhibition: 73%
[2]
  Ki: 129 nM
[3]
  inhibition: 85%

## Cc1ccc2ncc3c(=O)n(CCCN4CCN(c5ccc(F)cc5)CC4)cnc3c2c1
[1]
  inhibition: 39%
[3]
  inhibition: 67%

## COc1ccccc1N1CCN(CCCn2cnc3c(cnc4ccc(C)cc43)c2=O)CC1
[1]
  inhibition: 5%
[2]
  Ki: 26 nM
[3]
  inhibition: 93%

## O=c1c2cnc3ccccc3c2ncn1CCCCN1CCN(c2cccc(Cl)c2)CC1
[1]
  inhibition: 84%
[2]
  Ki: 34 nM
[4]
  Ki: 184 nM
[3]
  inhibition: 96%

## O=c1c2cnc3ccccc3c2ncn1CCCCN1CCN(c2ccccc2F)CC1
[1]
  inhibition: 79%
[2]
  Ki: 63 nM
[4]
  Ki: 739 nM
[3]
  inhibition: 96%

## O=c1c2cnc3ccccc3c2ncn1CCN1CCN(c2ccccc2Cl)CC1
[1]
  inhibition: 17%
[2]
  Ki: 78 nM
[3]
  inhibition: 90%
